Measurements taken from PMC3115469 (Molecular microbiology, 2011).
Where “and” joins values, the source holds several entries; their conditions need not be identical. Equal values may be shown once. Square brackets hold non-standard residues; d marks the D form. Peptide text beside a SMILES is read from it. Orn(N5-OH,N5-Ac) = CC(=O)N(O)CCC[C@H](N)C(=O)O

What was measured:
L. monocytogenes EGD-e [1] = assay: [59Fe]-Hn binding to whole cells, EGD-e; parameters: species or system Listeria monocytogenes; details: strain EGD-e; for Kd: read-out: Binding Kd, MOPS-L, on ice
L. monocytogenes EGD-e [2] = assay: Growth assay in BHI with 2,2'-bipyridyl; format: cell-based, Listeria monocytogenes
L. monocytogenes EGD-e [3] = details: aqueous buffers; ref Jin et al., 2005; cited from earlier work
HupD-6H (Lmo2431) = HupD-6H (Lmo2431) (Listeria monocytogenes, UniProt Q8Y4K7); assay: Intrinsic Trp fluorescence quenching, ligand binding to purified 6H-HupD
[4] = tested on: L. monocytogenes EGD-e Δhup (ΔhupDGC); assay: [59Fe]-Hn uptake by cells, Δhup; format: cell-based, Listeria monocytogenes
L. monocytogenes EGD-e [5] = assay: [59Fe]-Hn uptake by cells, EGD-e; format: cell-based, Listeria monocytogenes; details: for Km: read-out: Transport Km; for Km / Transport Vmax: 37°C
[6] = tested on: L. monocytogenes EGD-e ΔsrtA; assay: [59Fe]-Hn binding to whole cells, ΔsrtA; parameters: species or system Listeria monocytogenes; details: strain ΔsrtA
How it was run: (§1)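 Bacteria were grown overnight in BHI at 37°C, then passaged twice (1%) in iron-deficient MOPS-L to OD600 0.6–0.8. Cells were exposed on ice for 1 min to [59Fe]-Hn (DMSO stock diluted in ice-cold MOPS-L). They were filtered (0.45 µm), washed with 50 mM Tris-HCl pH 9.0 plus 0.05% Tween-20, and gamma-counted. Filter-only counts were subtracted. Triplicates were fitted to a one-site-plus-background model for KD and capacity (pmol/10^9 cells).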

[7] = tested on: L. monocytogenes EGD-e ΔsrtAB; assay: [59Fe]-Hn binding to whole cells, ΔsrtAB; parameters: species or system Listeria monocytogenes; details: strain ΔsrtAB
How it was run: as §1

[8] = tested on: L. monocytogenes EGD-e Δlmo2185 (Δhbp2); assay: [59Fe]-Hn binding to whole cells, Δlmo2185; parameters: species or system Listeria monocytogenes
[9] = tested on: L. monocytogenes EGD-e ΔsrtAB; assay: [59Fe]-Hn uptake by cells, ΔsrtAB; format: cell-based, Listeria monocytogenes; details: strain ΔsrtAB
How it was run: (§2)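 Cultures from overnight BHI (37°C) were passaged 1% into MOPS-L to stationary phase, then again to OD600 0.8–1. Cells were added to 37°C MOPS containing varying [59Fe]-Hn, filtered at 5 s and 1 min, washed with ice-cold 50 mM Tris, 0.05% Tween-20, pH 9, and gamma-counted. The 5 s counts were subtracted from 1 min counts to give rate. Triplicates were fitted to enzyme kinetics for KM and Vmax.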

[10] = tested on: L. monocytogenes EGD-e ΔsrtB; assay: [59Fe]-Hn uptake by cells, ΔsrtB; format: cell-based, Listeria monocytogenes; details: strain ΔsrtB
How it was run: as §2

[11] = tested on: L. monocytogenes EGD-e Δhup (ΔhupDGC); assay: [59Fe]-Hn binding to whole cells, Δhup; parameters: species or system Listeria monocytogenes
[12] = tested on: L. monocytogenes EGD-e ΔsrtB; assay: [59Fe]-Hn binding to whole cells, ΔsrtB; parameters: species or system Listeria monocytogenes
Lmo2185 (Hbp2) = biological target: T1, Lmo2185 (Hbp2) (Listeria monocytogenes serovar 1/2a, UniProt Q7AP54); assay: Equilibrium [59Fe]-Hn filter binding to purified Lmo2185
T1 sequence (Q7AP54 29-569): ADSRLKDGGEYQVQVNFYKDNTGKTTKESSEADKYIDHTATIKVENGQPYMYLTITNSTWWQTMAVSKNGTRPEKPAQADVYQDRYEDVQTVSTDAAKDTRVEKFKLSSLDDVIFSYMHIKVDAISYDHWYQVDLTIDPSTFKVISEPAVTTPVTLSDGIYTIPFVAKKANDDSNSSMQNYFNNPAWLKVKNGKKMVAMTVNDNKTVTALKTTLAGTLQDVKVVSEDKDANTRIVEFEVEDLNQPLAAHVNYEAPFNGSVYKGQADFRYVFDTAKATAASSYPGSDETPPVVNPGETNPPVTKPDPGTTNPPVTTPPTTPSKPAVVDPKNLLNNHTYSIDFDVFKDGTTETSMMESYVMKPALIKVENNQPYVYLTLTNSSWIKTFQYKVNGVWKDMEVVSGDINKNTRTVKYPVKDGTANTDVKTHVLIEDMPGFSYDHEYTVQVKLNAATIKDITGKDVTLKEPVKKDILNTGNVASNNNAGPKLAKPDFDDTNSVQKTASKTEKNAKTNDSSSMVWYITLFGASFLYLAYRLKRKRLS
How it was run: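 His-tagged Hbp2 expressed in E. coli BL21 (1 mM IPTG), purified on Co-NTA and Sephacryl S-100, stripped of Hn by boiling in 0.5% SDS and acetone precipitation, then renatured in TBS pH 8.0. Protein at 30.6 pmol/mL, refolded 1 h at RT, mixed with [59Fe]-Hn (DMSO) for 30 min on ice. Filtered on cellulose acetate and gamma-counted. Triplicates, protein-free background subtracted, KD from bound-vs-total fit.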

[13] = tested on: L. monocytogenes EGD-e ΔsrtA; assay: [59Fe]-Hn uptake by cells, ΔsrtA; format: cell-based, Listeria monocytogenes; details: strain ΔsrtA
How it was run: as §2

E. coli FhuA = details: ref Newton et al., 2010; cited from earlier work
[14] = biological target: listerial CM Fc transporter FhuDBGC; details: ref Jin et al., 2005, cited from earlier work
L. monocytogenes EGD-e [15] = assay: Iron nutrition tests on BHI agar with bipyridyl, EGD-e; format: cell-based, Listeria monocytogenes; details: 50 uM Fc, EGD-e and all mutant strains
FhuD-6H (Lmo1959) = FhuD-6H (Lmo1959) (Listeria monocytogenes, UniProt Q8Y5U6); assay: Intrinsic Trp fluorescence quenching, ligand binding to purified 6H-FhuD

C=CC1=C(C)c2cc3[nH]c(cc4nc(cc5[nH]c(cc1n2)c(C)c5C=C)C(C)=C4CCC(=O)O)c(CCC(=O)O)c3C.[Fe+3] [Hn, haemin]
Kd (L. monocytogenes EGD-e [1]): ~1 nM | effect on growth in BHI containing 1 mM BP (L. monocytogenes EGD-e [2]; 0.2 mM Hn added (printed), EGD-e): returned to its original growth rate | concentration that stimulated growth in previous study (L. monocytogenes EGD-e [3]): 200 µM | fold higher affinity of 6H-HupD than the most avid LmoFhuD binding interaction (HupD-6H (Lmo2431); relative to FhuD-FxB): 5 fold | Transport Vmax ([4]; strain Δhup): 7 pMol/10^9cells/min | fold lower uptake rate than wild type ([4]; ΔhupDBGC strain vs EGD-e): 3 fold | Km (L. monocytogenes EGD-e [5]; strain EGD-e): 1 nM and ~1 nM | Transport Vmax (L. monocytogenes EGD-e [5]; strain EGD-e): 23 pMol/10^9cells/min

C=CC1=C(C)c2cc3[n-]c(cc4nc(cc5[n-]c(cc1n2)c(C)c5CCC(=O)O)C(CCC(=O)O)=C4C)c(C)c3C=C.[59Fe+3] [[^59Fe]-Hn]
Kd ([6]; read-out: Binding Kd): 2.3 ± 0.16 nM | Binding Cap. [6]: 130 pMol/10^9cells and 129 ± 1.9 pMol/10^9cells | Kd (L. monocytogenes EGD-e [1]): 2 nM and 2.4 nM | Binding Cap. (L. monocytogenes EGD-e [1]): 130 pMol/10^9cells and 129.5 ± 5.6 pMol/10^9cells | Kd ([7]; read-out: Binding Kd): 5.1 ± 3 nM | Binding Cap. [7]: 9 pMol/10^9cells and 9 ± 1.5 pMol/10^9cells | Kd ([8]; read-out: Binding Kd, strain Δlmo2185 (Δhbp2)): 11.4 ± 2.6 nM | Binding Cap. ([8]; strain Δlmo2185 (Δhbp2)): 30.1 ± 2.9 pMol/10^9cells | decrease of binding capacity ([8]; Δhbp2 vs EGD-e, nanomolar range): 80% | Km ([9]; read-out: Transport Km): 15.1 ± 6.4 nM | Transport Vmax [9]: 5.6 ±1.3 pMol/10^9cells/min | Km ([10]; read-out: Transport Km): 7.1 ± 7.5 nM | Transport Vmax [10]: 3.5 ± 1.6 pMol/10^9cells/min | Kd ([11]; read-out: Binding Kd, strain Δhup): 2.5 ± 0.45 nM | Binding Cap. ([11]; strain Δhup): 105 pMol/10^9cells and 105 ± 4.2 pMol/10^9cells | decrease of binding capacity ([11]; Δhup vs EGD-e): ~ 20% and 20% | Kd ([12]; read-out: Binding Kd, strain ΔsrtB): 9.9 ± 1.3 nM | Binding Cap. ([12]; strain ΔsrtB): 19 pMol/10^9cells and 18.7 ± 0.9 pMol/10^9cells | decrease of binding capacity ([12]; ΔsrtB vs EGD-e, nanomolar range): 80% | Km ([4]; read-out: Transport Km, strain Δhup): 1.1 ± 0.2 nM | Transport Vmax ([4]; strain Δhup): 7.5 pMol/10^9cells/min and 7.5 ± 0.3 pMol/10^9cells/min | Vmax as percent of the wild type rate ([4]; ΔhupDGC vs EGD-e): 27% | Km (L. monocytogenes EGD-e [5]; strain EGD-e): 1.2 ± 0.2 nM | Hup-dependent transport rate Vmax (L. monocytogenes EGD-e [5]; residual accumulation in Δhup subtracted from wild-type, estimate): 14 pMol/10^9 cells/min | Vmax of uptake (text, unit without /min) (L. monocytogenes EGD-e [5]; strain EGD-e): 23 pMol/10^9 cells | Transport Vmax (L. monocytogenes EGD-e [5]; strain EGD-e): 22.2 ± 0.9 pMol/10^9cells/min | Kd (Lmo2185 (Hbp2)): 12 nM | Km ([13]; read-out: Transport Km): 1.4 ± 0.2 nM | Transport Vmax [13]: 23.1 ± 0.6 pMol/10^9cells/min

CC(=O)N(O)CCC[C@@H]1NC(=O)CNC(=O)CNC(=O)CNC(=O)[C@H](CCCN(O)C(C)=O)NC(=O)[C@H](CCCN(O)C(C)=O)NC1=O.[Fe+3] [Fc, ferrichrome] (cyclo(GGG[Orn(N5-OH,N5-Ac)][Orn(N5-OH,N5-Ac)][Orn(N5-OH,N5-Ac)]))
Vmax of Fc transport, E. coli FhuA (E. coli FhuA): 45 pMol/10^9 cells/min | Kd ([14]; read-out: KD, listerial Fc acquisition, KD ≈ KM): ~1 nM | Km ([14]; read-out: KM, listerial Fc transport, KD ≈ KM): ~1 nM | Vmax of Fc transport, FhuDBGC [14]: 22 pMol/10^9 cells/min | utilization as iron source in nutrition test (L. monocytogenes EGD-e [15]): normally utilized

c1ccc(-c2ccccn2)nc1 [BP, 2, 2’-bipyridyl]
effect on growth in BHI (L. monocytogenes EGD-e [2]; 1 mM BP, wild type and mutant derivatives): inhibited growth

C=CC1=C(C)c2cc3[nH]c(cc4nc(cc5[nH]c(cc1n2)c(C)c5CCC(=O)O)C(CCC(=O)O)=C4C)c(C)c3C=C [PPIX, protoporphyrin IX]
Kd (HupD-6H (Lmo2431)): 1150 nM | fold lower affinity for LmoHupD than Hn (HupD-6H (Lmo2431); relative to Hn): 40 fold | Kd (FhuD-6H (Lmo1959); Binding Kd FhuD-6H, intrinsic fluorescence quenching, 3–5 trials, Kd ± SD): 276 ± 32 nM | Kd (FhuD-6H (Lmo1959); KD for 6H-FhuD, fluorescence spectroscopy): 300 nM
